Reference: ChEMBL document CHEMBL3351454, “Design, synthesis, antimicrobial evaluation and molecular docking studies of some new thiophene, pyrazole and pyridone derivatives bearing sulfisoxazole moiety” (2014)
≈ marks a conversion by molar mass, not a printed value.

Experiments:
Type in all cases: functional
Streptococcus pneumoniae [1] = test: Antimicrobial activity against Streptococcus pneumoniae RCMB 010010 assessed as inhibition zone at 5 mg/ml after 24 hrs; conditions: RCMB 010010, 24 h, read-out: IZ
Procedure, shortened: (§1)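 Agar diffusion on nutrient agar seeded with 10^6 CFU/mL bacteria. Filter-paper disks were loaded with 100 µL of a 5 mg/mL compound solution in DMF, with a DMF-only control. Incubation was 37 °C for 24 h. Inhibition zone in mm (mean ± SD, triplicate plates) was measured beyond the 6 mm diameter.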

Streptococcus pneumoniae [2] = test: Antimicrobial activity against Streptococcus pneumoniae RCMB 010010 assessed as absence of turbidity after 24 hrs; conditions: RCMB 010010, 24 h
Procedure, shortened: (§2)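 Broth microdilution in Müller–Hinton broth. DMF stocks at 1000 µg/mL were diluted in broth to give twofold serial dilutions over 500–0.007 µg/mL. Bacterial inoculum was about 10^6 CFU/mL in 96-well plates, sealed and incubated at 37 °C for 24 h in a humid chamber. MIC was taken as the lowest concentration with no visible turbidity. DMF and uninoculated-medium controls were included. Only compounds giving zones >10 mm were tested.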

Bacillus subtilis [3] = test: Antimicrobial activity against Bacillis subtilis RCMB 010067 assessed as inhibition zone at 5 mg/ml after 24 hrs; conditions: RCMB 010067, 24 h, read-out: IZ; procedure, shortened: as §1
Bacillus subtilis [4] = test: Antimicrobial activity against Bacillis subtilis RCMB 010067 assessed as absence of turbidity after 24 hrs; conditions: RCMB 010067, 24 h; procedure, shortened: as §2
[5] = test system: Staphylococcus epidermidis; test: Antimicrobial activity against Staphylococcus epidermidis RCMB 010024 assessed as inhibition zone at 5 mg/ml after 24 hrs; conditions: RCMB 010024, 24 h, read-out: IZ; procedure, shortened: as §1
[6] = test system: Staphylococcus epidermidis; test: Antimicrobial activity against Staphylococcus epidermidis RCMB 010024 assessed as absence of turbidity after 24 hrs; conditions: RCMB 010024, 24 h; procedure, shortened: as §2
Escherichia coli [7] = test: Antimicrobial activity against Escherichia coli RCMB 010052 assessed as inhibition zone at 5 mg/ml after 24 hrs; conditions: RCMB 010052, 24 h, read-out: IZ; procedure, shortened: as §1
Escherichia coli [8] = test: Antimicrobial activity against Escherichia coli RCMB 010052 assessed as absence of turbidity after 24 hrs; conditions: RCMB 010052, 24 h; procedure, shortened: as §2
Proteus vulgaris [9] = test: Antimicrobial activity against Proteus vulgaris RCMB 010085 assessed as inhibition zone at 5 mg/ml after 24 hrs; conditions: RCMB 010085, 24 h, read-out: IZ; procedure, shortened: as §1
Proteus vulgaris [10] = test: Antimicrobial activity against Proteus vulgaris RCMB 010085 assessed as absence of turbidity after 24 hrs; conditions: RCMB 010085, 24 h; procedure, shortened: as §2
Klebsiella pneumoniae [11] = test: Antimicrobial activity against Klebsiella pneumoniae RCMB 010093 assessed as inhibition zone at 5 mg/ml after 24 hrs; conditions: RCMB 010093, 24 h, read-out: IZ; procedure, shortened: as §1
Klebsiella pneumoniae [12] = test: Antimicrobial activity against Klebsiella pneumoniae RCMB 010093 assessed as absence of turbidity after 24 hrs; conditions: RCMB 010093, 24 h; procedure, shortened: as §2
Aspergillus fumigatus [13] = test: Antifungal activity against Aspergillus fumigatus RCMB 02568 assessed as inhibition zone at 5 mg/ml after 48 hrs; conditions: RCMB 02568, 48 h, read-out: IZ
Procedure, shortened: (§3)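 Disk diffusion on nutrient agar seeded with 10^4 CFU/mL fungus. Sterile filter-paper disks carried 100 µL of a 5 mg/mL DMF solution, and DMF alone served as control. Plates were incubated at 25 °C for 48 h. Mean inhibition zone in mm ± SD was read beyond the 6 mm diameter, in triplicate.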

Aspergillus fumigatus [14] = test: Antifungal activity against Aspergillus fumigatus RCMB 02568 assessed as absence of turbidity after 48 hrs; conditions: RCMB 02568, 48 h
Procedure, shortened: (§4)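 Broth microdilution in Sabouraud liquid medium. DMF stocks at 1000 µg/mL were diluted in broth to give twofold serial dilutions over 500–0.007 µg/mL. Fungal inoculum was about 10^4 CFU/mL in 96-well plates, sealed and incubated at 25 °C for 48 h in a humid chamber. MIC was taken as the lowest concentration with no visible turbidity. DMF and uninoculated-medium controls were included.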

[15] = test system: Syncephalastrum racemosum; test: Antifungal activity against Syncephalastrum racemosum RCMB 05922 assessed as inhibition zone at 5 mg/ml after 48 hrs; conditions: RCMB 05922, 48 h, read-out: IZ
[16] = test system: Syncephalastrum racemosum; test: Antifungal activity against Syncephalastrum racemosum RCMB 05922 assessed as absence of turbidity after 48 hrs; conditions: RCMB 05922, 48 h
Geotrichum candidum [17] = test: Antifungal activity against Geotrichum candidum RCMB 05097 assessed as inhibition zone at 5 mg/ml after 48 hrs; conditions: RCMB 05097, 48 h, read-out: IZ; procedure, shortened: as §3
Geotrichum candidum [18] = test: Antifungal activity against Geotrichum candidum RCMB 05097 assessed as absence of turbidity after 48 hrs; conditions: RCMB 05097, 48 h; procedure, shortened: as §4

Structure (SMILES) | zone of inhibition at 5000 µg/mL (Streptococcus pneumoniae [1]) | MIC (Streptococcus pneumoniae [2]) | zone of inhibition at 5000 µg/mL (Bacillus subtilis [3]) | MIC (Bacillus subtilis [4]) | zone of inhibition at 5000 µg/mL [5] | MIC [6] | zone of inhibition at 5000 µg/mL (Escherichia coli [7]) | MIC (Escherichia coli [8]) | zone of inhibition at 5000 µg/mL (Proteus vulgaris [9]) | MIC (Proteus vulgaris [10]) | zone of inhibition at 5000 µg/mL (Klebsiella pneumoniae [11]) | MIC (Klebsiella pneumoniae [12]) | zone of inhibition at 5000 µg/mL (Aspergillus fumigatus [13]) | MIC (Aspergillus fumigatus [14]) | zone of inhibition at 5000 µg/mL [15] | MIC [16] | zone of inhibition at 5000 µg/mL (Geotrichum candidum [17]) | MIC (Geotrichum candidum [18])
Cc1cc(C)n(-c2ccc(S(=O)(=O)Nc3onc(C)c3C)cc2)c(=O)c1C#N | 23.8 mm | 0.12 µg/mL (≈ 0.301 µM) | 25.3 mm | 0.06 µg/mL (≈ 0.151 µM) | 21.4 mm | 0.98 µg/mL (≈ 2.46 µM) | 20.9 mm | 0.98 µg/mL (≈ 2.46 µM) | 19.5 mm | 1.85 µg/mL (≈ 4.64 µM) | 21.4 mm | 0.98 µg/mL (≈ 2.46 µM) | 22.9 mm | 0.24 µg/mL (≈ 0.602 µM) | 20.3 mm | 1.95 µg/mL (≈ 4.89 µM) | 23.1 mm | 0.24 µg/mL (≈ 0.602 µM)
Cc1noc(NS(=O)(=O)c2ccc(NC(=O)c3cn[nH]c3N)cc2)c1C | 17.8 mm | 7.81 µg/mL (≈ 20.7 µM) | 18 mm | 7.81 µg/mL (≈ 20.7 µM) | 16.1 mm | 31.2 µg/mL (≈ 83 µM) | 13 mm | 125 µg/mL (≈ 332 µM) | 11 mm | 500 µg/mL (≈ 1330 µM) | 14.6 mm | 125 µg/mL (≈ 332 µM) | 18.6 mm | 7.81 µg/mL (≈ 20.7 µM) | 17.2 mm | 15.6 µg/mL (≈ 41.5 µM) | 18.9 mm | 7.81 µg/mL (≈ 20.7 µM)
Cc1noc(NS(=O)(=O)c2ccc(-n3c(S)c(C#N)c(-c4cccnc4)c(C#N)c3=O)cc2)c1C | 21.3 mm | 0.98 µg/mL (≈ 1.94 µM) | 22.6 mm | 0.24 µg/mL (≈ 0.476 µM) | 20 mm | 1.95 µg/mL (≈ 3.86 µM) | 19.2 mm | 3.9 µg/mL (≈ 7.73 µM) | 17.6 mm | 7.81 µg/mL (≈ 15.5 µM) | 21 mm | 0.98 µg/mL (≈ 1.94 µM) | 21.2 mm | 0.98 µg/mL (≈ 1.94 µM) | 19.2 mm | 3.9 µg/mL (≈ 7.73 µM) | 22 mm | 0.49 µg/mL (≈ 0.971 µM)
COc1ccc(-c2[nH]nc(N)c2C(=O)Nc2ccc(S(=O)(=O)Nc3onc(C)c3C)cc2)cc1 | 22 mm | 0.49 µg/mL (≈ 1.02 µM) | 20.4 mm | 1.95 µg/mL (≈ 4.04 µM) | 18.9 mm | 3.9 µg/mL (≈ 8.08 µM) | 17.8 mm | 7.81 µg/mL (≈ 16.2 µM) | 19.6 mm | 1.95 µg/mL (≈ 4.04 µM) | 17.1 mm | 15.6 µg/mL (≈ 32.4 µM) | 26.1 mm | 0.03 µg/mL (≈ 0.0622 µM) | 24.4 mm | 0.12 µg/mL (≈ 0.249 µM) | 13.6 mm | 125 µg/mL (≈ 259 µM)
COc1ccc(-c2c(C#N)c(N)n(-c3ccc(S(=O)(=O)Nc4onc(C)c4C)cc3)c(=O)c2C#N)cc1 | 20.3 mm | 0.98 µg/mL (≈ 1.9 µM) | 22.2 mm | 0.49 µg/mL (≈ 0.949 µM) | 18.1 mm | 7.81 µg/mL (≈ 15.1 µM) | 16.2 mm | 31.2 µg/mL (≈ 60.5 µM) | 17.2 mm | 15.6 µg/mL (≈ 30.3 µM) | 22.3 mm | 0.49 µg/mL (≈ 0.949 µM) | 20.6 mm | 0.98 µg/mL (≈ 1.9 µM) | 19.7 mm | 1.95 µg/mL (≈ 3.78 µM) | 20.9 mm | 0.98 µg/mL (≈ 1.9 µM)
CC(=O)OC[C@H]1O[C@@H](Sc2c(C#N)c(-c3ccc(Cl)cc3)c(C#N)c(=O)n2-c2ccc(S(=O)(=O)Nc3onc(C)c3C)cc2)[C@H](OC(C)=O)[C@@H](OC(C)=O)[C@@H]1OC(C)=O | 25.1 mm | 0.06 µg/mL (≈ 0.0691 µM) | 29.8 mm | 0.007 µg/mL (≈ 0.00806 µM) | 24.2 mm | 0.12 µg/mL (≈ 0.138 µM) | 23.2 mm | 0.24 µg/mL (≈ 0.276 µM) | 21.2 mm | 0.98 µg/mL (≈ 1.13 µM) | 25.8 mm | 0.03 µg/mL (≈ 0.0346 µM) | 22.3 mm | 0.49 µg/mL (≈ 0.564 µM) | 20.3 mm | 3.9 µg/mL (≈ 4.49 µM) | 25.8 mm | 0.03 µg/mL (≈ 0.0346 µM)
Cc1noc(NS(=O)(=O)c2ccc(NC(=O)/C(C#N)=C/c3cccnc3)cc2)c1C | 24.6 mm | 0.06 µg/mL (≈ 0.142 µM) | 26.2 mm | 0.03 µg/mL (≈ 0.0708 µM) | 22.3 mm | 0.49 µg/mL (≈ 1.16 µM) | 23.7 mm | 0.12 µg/mL (≈ 0.283 µM) | 19.3 mm | 3.9 µg/mL (≈ 9.21 µM) | 24.2 mm | 0.12 µg/mL (≈ 0.283 µM) | 23.4 mm | 0.49 µg/mL (≈ 1.16 µM) | 18.7 mm | 3.9 µg/mL (≈ 9.21 µM) | 25.6 mm | 0.03 µg/mL (≈ 0.0708 µM)
Cc1noc(NS(=O)(=O)c2ccc(NC(=O)/C(C#N)=C/c3ccccc3)cc2)c1C | 18.4 mm | 7.81 µg/mL (≈ 18.5 µM) | 20.3 mm | 1.95 µg/mL (≈ 4.62 µM) | 19.1 mm | 3.9 µg/mL (≈ 9.23 µM) | 20.6 mm | 1.95 µg/mL (≈ 4.62 µM) | 18 mm | 7.81 µg/mL (≈ 18.5 µM) | 21.9 mm | 0.49 µg/mL (≈ 1.16 µM) | 17.1 mm | 15.6 µg/mL (≈ 37 µM) | 18.8 mm | 7.81 µg/mL (≈ 18.5 µM) | 20.9 mm | 0.98 µg/mL (≈ 2.32 µM)
